# Measurements published in ChEMBL document CHEMBL1275408, “A chemical genomic screen in Saccharomyces cerevisiae reveals a role for diphthamidation of translation elongation factor 2 in inhibition of protein synthesis by sordarin” (2008).
# Active and inactive are the calls of the source. The rule behind the calls is not given here.
# What was measured:
# [1] = system: Saccharomyces cerevisiae; assay: Antifungal activity against Saccharomyces cerevisiae BY4741 assessed as reduction in fungal growth up to 500 ng/ml for 72 hrs by spectrophotometry; format: functional, organism-based
# Outline: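 BY4741 grown overnight in SC (synthetic complete) medium, then inoculated into microtiter wells of SC medium containing successive twofold dilutions of sordarin starting at 500 ng/ml (range 0–500 ng/ml). Cultures incubated at 28°C, and growth followed as a growth inhibition curve.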
# [2] = system: Saccharomyces cerevisiae; assay: Antifungal activity against Saccharomyces cerevisiae BY4741 harboring YER087W mutation in unknown gene by spectrophotometry; format: functional
# Outline: (§1)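 Deletion strains from the nonessential haploid MATa BY4741 collection (KanMX4 replacement) were grown in YPD with G418 at 28°C for 3 days, then pinned into liquid SC with or without sordarin derivative GM193663 (2 ng/ml for sensitivity, 62.5 ng/ml for resistance). Cultures were kept at 28°C and read at OD595 every 24 h for 5 days. Growth was scored against wild type on the same plate and against the drug-free control. Hits were retested at least in duplicate.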
# [3] = system: Saccharomyces cerevisiae; assay: Antifungal activity against Saccharomyces cerevisiae BY4741 harboring LDB17 YDL146W mutant gene by spectrophotometry; format: functional
# Outline: (§2)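 Screen of BY4741 KanMX4 deletion strains pre-grown 3 days at 28°C in YPD with G418 (150 mg/liter), then pinned into liquid SC containing GM193663. The sensitivity screen used 2 ng/ml; the resistance screen used 62.5 ng/ml, with validation at 62.5, 125 and 500 ng/ml. OD595 was read every 24 h over 5 days at 28°C. Growth was scored relative to wild type and to drug-free controls. Retests were at least in duplicate.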
# [4] = system: Saccharomyces cerevisiae; assay: Antifungal activity against Saccharomyces cerevisiae BY4741 harboring LYS14 YDR034C mutant gene by spectrophotometry; format: functional; outline: as §2
# [5] = system: Saccharomyces cerevisiae; assay: Antifungal activity against Saccharomyces cerevisiae BY4741 harboring PUF3 YLL013C mutant gene by spectrophotometry; format: functional
# Outline: (§3)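 Haploid MATa BY4741 KanMX4 deletion strains pinned from frozen stocks into YPD + G418 (150 mg/liter), grown 3 days at 28°C to confluence, then pin-replicated into SC liquid with no drug or sordarin derivative GM193663 (2 ng/ml sensitivity; 62.5 ng/ml resistance). 28°C, OD595 read every 24 h for 5 days; growth scored relative to wild type on same plate and to untreated mutant.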
# [6] = system: Saccharomyces cerevisiae; assay: Antifungal activity against Saccharomyces cerevisiae BY4741 harboring STE1 YDR410C mutant gene by spectrophotometry; format: functional; outline: as §3
# [7] = system: Saccharomyces cerevisiae; assay: Antifungal activity against Saccharomyces cerevisiae BY4741 harboring QRI7 YDL104C mutant gene by spectrophotometry; format: functional; outline: as §3
# [8] = system: Saccharomyces cerevisiae; assay: Antifungal activity against Saccharomyces cerevisiae BY4741 harboring MOH1 YBL049W mutant gene by spectrophotometry; format: functional; outline: as §2
# [9] = system: Saccharomyces cerevisiae; assay: Antifungal activity against Saccharomyces cerevisiae BY4741 harboring deletion mutation in dph5 gene at 300 to 500 ng/ml after 24 hrs by liquid growth assay; format: functional
# [10] = system: Saccharomyces cerevisiae; assay: Antifungal activity against Saccharomyces cerevisiae BY4741 harboring YDR020C mutation in unknown gene by spectrophotometry; format: functional; outline: as §3
# [11] = system: Saccharomyces cerevisiae; assay: Antifungal activity against Saccharomyces cerevisiae BY4741 harboring MUP3 YHL036W mutant gene by spectrophotometry; format: functional; outline: as §3
# [12] = system: Saccharomyces cerevisiae; assay: Antifungal activity against Saccharomyces cerevisiae BY4741 harboring SHU2 YDR078C mutant gene by spectrophotometry; format: functional; outline: as §3
# [13] = system: Saccharomyces cerevisiae; assay: Antifungal activity against Saccharomyces cerevisiae BY4741 harboring YGR228W mutation in unknown gene by spectrophotometry; format: functional; outline: as §1
# [14] = system: Saccharomyces cerevisiae; assay: Antifungal activity against Saccharomyces cerevisiae BY4741 harboring TOK1 YJL093C mutant gene by spectrophotometry; format: functional; outline: as §3
# [15] = system: Saccharomyces cerevisiae; assay: Antifungal activity against Saccharomyces cerevisiae BY4741 harboring QRI5 YLR204W mutant gene by spectrophotometry; format: functional; outline: as §3
# [16] = system: Saccharomyces cerevisiae; assay: Antifungal activity against Saccharomyces cerevisiae BY4741 harboring GRR1 YJR090C mutant gene by spectrophotometry; format: functional; outline: as §2
# [17] = system: Saccharomyces cerevisiae; assay: Antifungal activity against Saccharomyces cerevisiae BY4741 harboring MRPL36 YBR122C mutant gene by spectrophotometry; format: functional; outline: as §3
# [18] = system: Saccharomyces cerevisiae; assay: Antifungal activity against Saccharomyces cerevisiae BY4741 harboring MSR1 YHR091C mutant gene by spectrophotometry; format: functional; outline: as §3
# [19] = system: Saccharomyces cerevisiae; assay: Antifungal activity against Saccharomyces cerevisiae BY4741 harboring SUR2 YDR297W mutant gene by spectrophotometry; format: functional; outline: as §3
# [20] = system: Saccharomyces cerevisiae; assay: Antifungal activity against Saccharomyces cerevisiae BY4741 harboring DOC1 YGL240W mutant gene by spectrophotometry; format: functional; outline: as §2
# [21] = system: Saccharomyces cerevisiae; assay: Antifungal activity against Saccharomyces cerevisiae BY4741 harboring YOL079W mutation in unknown gene by spectrophotometry; format: functional; outline: as §1
# [22] = system: Saccharomyces cerevisiae; assay: Antifungal activity against Saccharomyces cerevisiae BY4741 harboring MRPL37 YBR268W mutant gene by spectrophotometry; format: functional; outline: as §3
# [23] = system: Saccharomyces cerevisiae; assay: Antifungal activity against Saccharomyces cerevisiae BY4741 harboring CNM67 YNL225C mutant gene assessed as reduction in fungal growth at 2 ng/ml by spectrophotometry; format: functional, organism-based
# Outline: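 Haploid BY4741 KanMX4 deletion strains pre-grown in YPD with G418 (150 mg/liter) for 3 days at 28°C. They were then pin-replicated into liquid SC with sordarin derivative GM193663 at 2 ng/ml, or without drug. Plates were incubated at 28°C and OD595 read every 24 h for 5 days. Growth was scored against wild type on the same plate and against the drug-free mutant. Hits were retested at least in duplicate.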
# [24] = system: Saccharomyces cerevisiae; assay: Antifungal activity against Saccharomyces cerevisiae BY4741 harboring YHR151C mutation in unknown gene by spectrophotometry; format: functional; outline: as §1
# [25] = system: Saccharomyces cerevisiae; assay: Antifungal activity against Saccharomyces cerevisiae BY4741 harboring DHH1 YDL160C mutant gene by spectrophotometry; format: functional; outline: as §2
# [26] = system: Saccharomyces cerevisiae; assay: Antifungal activity against Saccharomyces cerevisiae BY4741 harboring FUN12 YAL035W mutant gene by spectrophotometry; format: functional; outline: as §2
# [27] = system: Saccharomyces cerevisiae; assay: Antifungal activity against Saccharomyces cerevisiae BY4741 harboring YKL098W mutation in unknown gene by spectrophotometry; format: functional; outline: as §1
# [28] = system: Saccharomyces cerevisiae; assay: Antifungal activity against Saccharomyces cerevisiae BY4741 harboring ECM3 YOR092W mutant gene by spectrophotometry; format: functional; outline: as §2
# [29] = system: Saccharomyces cerevisiae; assay: Antifungal activity against Saccharomyces cerevisiae BY4741 harboring deletion mutation in dph4 gene at 300 to 500 ng/ml after 24 hrs by liquid growth assay; format: functional
# [30] = system: Saccharomyces cerevisiae; assay: Antifungal activity against Saccharomyces cerevisiae BY4741 harboring KTR7 YIL085C mutant gene by spectrophotometry; format: functional; outline: as §2
# [31] = system: Saccharomyces cerevisiae; assay: Antifungal activity against Saccharomyces cerevisiae BY4741 harboring CPR6 YLR216C mutant gene by spectrophotometry; format: functional; outline: as §2
# [32] = system: Saccharomyces cerevisiae; assay: Antifungal activity against Saccharomyces cerevisiae BY4741 harboring YBR099C mutation by spectrophotometry; format: functional; outline: as §3
# [33] = system: Saccharomyces cerevisiae; assay: Antifungal activity against Saccharomyces cerevisiae BY4741 harboring RPL21A YBR191W mutant gene by spectrophotometry; format: functional; outline: as §3
# [34] = system: Saccharomyces cerevisiae; assay: Antifungal activity against Saccharomyces cerevisiae BY4741 harboring YLR202C mutation in unknown gene by spectrophotometry; format: functional; outline: as §1
# [35] = system: Saccharomyces cerevisiae; assay: Antifungal activity against Saccharomyces cerevisiae BY4741 harboring YHL041W mutation in unknown gene by spectrophotometry; format: functional; outline: as §1
# [36] = system: Saccharomyces cerevisiae; assay: Antifungal activity against Saccharomyces cerevisiae BY4741 harboring PRE9 YGR135W mutant gene by spectrophotometry; format: functional; outline: as §3
compound,measurement,setting,value
CO[C@H]1[C@@H](O)[C@H](O)[C@H](OC[C@@]23C[C@@H]4[C@H](C)CC[C@H]4[C@@]4(C=O)CC2C=C(C(C)C)[C@@]34C(=O)O)O[C@@H]1C [SORDARIN],Activity,[1],Active
same,MIC,[2],> 0.5 µg/mL
same,MIC,[3],> 0.125 µg/mL
same,MIC,[4],> 0.5 µg/mL
same,MIC,[5],> 0.5 µg/mL
same,MIC,[6],> 0.125 µg/mL
same,MIC,[7],> 0.125 µg/mL
same,MIC,[8],> 0.5 µg/mL
same,Activity,[9],50%
same,MIC,[10],> 0.5 µg/mL
same,MIC,[11],> 0.5 µg/mL
same,MIC,[12],> 0.5 µg/mL
same,MIC,[13],> 0.5 µg/mL
same,MIC,[14],> 0.125 µg/mL
same,MIC,[15],> 0.125 µg/mL
same,MIC,[16],> 0.5 µg/mL
same,MIC,[17],> 0.5 µg/mL
same,MIC,[18],> 0.125 µg/mL
same,MIC,[19],> 0.0625 µg/mL
same,MIC,[20],> 0.5 µg/mL
same,MIC,[21],> 0.5 µg/mL
same,MIC,[22],> 0.5 µg/mL
same,Activity,[23],Active
same,MIC,[24],> 0.5 µg/mL
same,MIC,[25],> 0.125 µg/mL
same,MIC,[26],> 0.125 µg/mL
same,MIC,[27],> 0.5 µg/mL
same,MIC,[28],> 0.125 µg/mL
same,Activity,[29],50%
same,MIC,[30],> 0.5 µg/mL
same,MIC,[31],> 0.125 µg/mL
same,MIC,[32],> 0.5 µg/mL
same,MIC,[33],> 0.125 µg/mL
same,MIC,[34],> 0.5 µg/mL
same,MIC,[35],> 0.5 µg/mL
same,MIC,[36],> 0.5 µg/mL
